A short description of test [1]: Inhibition of rat protein farnesyltransferase pretreated for 15 mins followed by dansyl-Gly-Cys-Val-Leu-Ser-OH substrate addition in presence of farnesyl pyrophosphate measured after 30 mins by fluorescence assay.
Another test relates to HepG2. The test is described as follows: Antiproliferative activity against human HepG2 cells measured after 72 hrs by SRB assay. The settings on record: HepG2, 72 h. The test is classed as functional. An outline of the steps: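 HepG2 cells from BCRC grown in RPMI 1640 with 10% FBS, nonessential amino acids, penicillin/streptomycin at 37 °C, 5% CO2. Cells were seeded in 10% FBS medium, and a T0 plate was TCA-fixed at 24 h. Compound or DMSO was added for 72 h, then cells were fixed with 10% TCA and stained with 0.4% SRB. Absorbance read at 515 nm; % growth vs T0 and control gave GI50.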
Background: Sulforhodamine B stains cellular protein and so reports cell mass.

A short description of test [2]: Inhibition of porcine brain protein farnesyltransferase using p21 ras protein as substrate in presence of [3H]FPP after 1 hr by liquid scintillation counting method. The arrangement: species or system Sus scrofa.

On to `COC1=CC(=O)[C@@]2(c3cc(=O)c4ccc(OC)cc4o3)[C@H](C[C@]3(C)[C@@H](C(=O)O)CC=C4[C@H]3CCCC4(C)C)C(C)=CC[C@H]2C1=O`, for which the IC50 in test [1] worked out at 7.5 µM. The GI50 in the test with HepG2 was over 10 µM.
For `COC1=CC(=O)[C@@]2(c3cc(=O)c4c(O)cc(OC)cc4o3)[C@H](C[C@]3(C)[C@@H](C(=O)O)CC=C4[C@H]3CCCC4(C)C)C(C)=CC[C@H]2C1=O` the same measures were 5 µM and 8.6 µM.
For `COC1=CC(=O)[C@@]2(c3cc(=O)c4c(O)cc(O)cc4o3)[C@H](CC=C(C)[C@@H]2C[C@]2(C)[C@@H](C(=O)O)CC=C3[C@H]2CCCC3(C)C)C1=O`, the concentration for half-maximal inhibition (IC50) in test [1] worked out at 5.1 µM. Also, the concentration for 50% growth inhibition (GI50) in the test with HepG2 is over 10 µM.
Consider `COC1=CC(=O)[C@@]2(c3cc(=O)c4ccc(O)cc4o3)[C@H](CC=C(C)[C@@H]2C[C@]2(C)[C@@H](C(=O)O)CC=C3[C@H]2CCCC3(C)C)C1=O`, for which the IC50 in test [1] stood at 27.9 µM. The same compound gave a GI50 in the test with HepG2 of over 10 µM.
The corresponding values for `COC1=CC(=O)[C@@]2(c3cc(=O)c4c(O)cc(O)cc4o3)[C@H](C[C@]3(C)[C@@H](C(=O)O)CC=C4[C@H]3CCCC4(C)C)C(C)=CC[C@H]2C1=O` are 8.5 µM and over 10 µM.
For `COC1=CC(=O)[C@@]2(c3cc(=O)c4ccc(O)cc4o3)[C@H](C[C@]3(C)[C@@H](C(=O)O)CC=C4[C@H]3CCCC4(C)C)C(C)=CC[C@H]2C1=O` the same measures were 47 µM and over 10 µM.
In the case of `CSCC[C@H](NC(=O)c1ccc(NC(=O)[C@@H](N)CS)cc1)C(=O)O`, the figures for the IC50 in test [1] and in test [2] were 0.1 µM and 0.05 to 0.075 µM, respectively.

As usually defined, the IC50 is the concentration that gives 50% inhibition. One may read the GI50 as the concentration giving 50% growth inhibition. Read a low GI50 as more potent growth inhibition.

The record behind these values is ChEMBL document CHEMBL4041489, “Meroterpenoids and Chalcone-Lignoids from the Roots of Mimosa diplotricha” (J Nat Prod, 2016).
